In PMC11905928 (Cell reports. Physical science, 2024):
pIC50: −log10 of the molar value. In brackets after ≈: the same amount, converted by molar mass. Counter-ions that a name gives are not always drawn. Like-named read-outs stand apart in the source and are kept apart here. Each block holds one compound with its values, some of them ahead of it.

Key:
[1] = target: Aβ19–20 (FF) dimerization (Homo sapiens, UniProt P05067); test: biochemical; conditions: for pIC50: Hill equation, FJ, 200 mM KCl
Aβ1–42 aggregation = Aβ1–42 aggregation (Homo sapiens, UniProt P05067); test: Thioflavin T; type: biochemical; conditions: for normalized fluorescent intensity with respect to positive control Aβ1–42+ThT: Aβ1–42 preincubated 24 h
Sequence of Aβ1–42 aggregation (P05067 672-713): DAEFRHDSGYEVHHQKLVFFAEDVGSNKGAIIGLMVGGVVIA

Solubility = type: physicochemical
[2] = tested on: human microglia cells (C20 cell line); test: MTT cell viability, protection against Aβ1–42 induced toxicity; type: cell-based; conditions: 48 h; for viability: C20, Aβ1–42 500 nM; for viability at 0.5 µM: Homo sapiens, Microglia
C20 cells = test: MTT cell viability, compound by itself; type: cell-based, human
In short: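 MTT assay on human microglial C20 cells, run by dose and also by incubation time at 1 uM of test compound. At least three independent experiments, each with 10 technical replicates; error bars are SDs.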

[3] = tested on: neuroblastoma SH-SY5Y cells; test: MTT cell viability, Aβ1–42 treated neuroblastoma cells; type: cell-based; conditions: 10 μM Aβ1–42, Figure S32

pIC50 ([1]; IC50 on the FF-dimerization): 4.11
SMILES: CN(C)[C@@H]1C(O)=C(C(N)=O)C(=O)[C@@]2(O)C(O)=C3C(=O)c4c(O)cccc4[C@@](C)(O)[C@H]3C[C@@H]12 [Tetracycline, tetracycline]

pIC50 ([1]; IC50 on the FF-dimerization): 4.88
SMILES: O=C(/C=C/c1ccc(O)c(O)c1)O[C@H](Cc1ccc(O)c(O)c1)C(=O)O [Rosmarinic acid (RA), rosmarinic acid, reference compound]
viability ([2]; compound 1 μM): 66% ± 2%
viability ([2]; compound 5 μM): 69% ± 2%
viability at 0.5 µM [2]: 67%

effect on the FF-dimerization (in words) [1]: strong inhibition effect
SMILES: COc1cc(/C=C/C(=O)CC(=O)/C=C/c2ccc(O)c(OC)c2)ccc1O [curcumin]

The next lines start with the compound.

SMILES: O=C(O[C@@H]1Cc2c(O)cc(O)cc2O[C@@H]1c1cc(O)c(O)c(O)c1)c1cc(O)c(O)c(O)c1 [Epigallocatechin gallate (EGCG), epigallocatechin gallate]
pIC50 ([1]; read-out: IC50 on the FF-dimerization): 4.58

SMILES: Cc1c2ccncc2c(C)c2c1[nH]c1ccccc12 [Ellipticine]
effect on the FF-dimerization (in words) ([1]; single-molecule screening of NIH library): concentration-dependent promotion effect
normalized fluorescent intensity with respect to positive control Aβ1–42+ThT (Aβ1–42 aggregation; 0.2 μM compound, ThT 3.75 μM): 106%
normalized fluorescent intensity with respect to positive control Aβ1–42+ThT (Aβ1–42 aggregation; 0.5 μM compound, ThT 3.75 μM): 112%
effect on Aβ1–42 aggregation (in words) (Aβ1–42 aggregation; concentration >1 μM): inhibition effect
effect on Aβ1–42 aggregation (in words) (Aβ1–42 aggregation; low-concentration range ≤0.5 μM): stimulator
solubility (Solubility; aqueous buffer): ≤ 200 µM
solubility (Solubility; methanol-water (16:84 v/v), aqueous with cosolvent or surfactant or cyclodextrin): 1200 µM (≈ 296 µg/mL)
viability ([2]; compound 0.05 μM): 65% ± 3%
viability ([2]; compound 0.1 μM): 64% ± 4%
viability at 0.5 µM [2]: 61%
C20 cell viability at high concentrations (in words) (C20 cells; high-concentration range such as 5 μM, Figure S31): significantly influenced
effect on cells treated with Aβ1–42 (in words) [3]: protective effects

SMILES: C[C@H](Cc1ccc(O)c(O)c1)[C@@H](C)Cc1ccc(O)c(O)c1 [Nordihydroguaiaretic acid (NDGA), nordihydroguaiaretic acid]
pIC50 ([1]; IC50 on the FF-dimerization): 3.97

SMILES: COc1cccc2c1C(=O)c1c(O)c3c(c(O)c1C2=O)C[C@@](O)(C(C)=O)C[C@@H]3O[C@H]1C[C@H](N)[C@H](O)[C@H](C)O1 [Daunorubicin hydrochloride, reference compound]
pIC50 ([1]; IC50 on the FF-dimerization): 5.46
effect on Aβ1–42 aggregation (in words) (Aβ1–42 aggregation; after 24-h incubation, ThT 3.75 μM): inhibitory effects
toxicity of the compound by itself (in words) (C20 cells; C20 cells): showed a toxicity effect by itself
